N-glyco inh: increase of ERlucT glycosylation luciferase signal, primary screen, N-linked glycosylation inhibitor project, D54 ERlucT cells, luminescence, set 2. reporter increase, % at 12.5 µM. D54 ERlucT glycosylation luciferase reporter, 24 h; percent of 100 nM tunicamycin response. 360,000 tested, 0.23% active. AID 588692, 2011;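 active means mean luciferase reporter signal, scaled so untreated is 0 and the glycosylation-blocking control 100, at or above a set limit in every replicate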;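 further: luciferase carries N-glycosylation sites so blocking glycosylation raises the light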
ALR H2O2 inh: inhibitors of human ALR sulfhydryl oxidase, primary screen, biochemical, H2O2 detection, HRP-luminol luminescence, single point; inhibition, % (test concentration not listed); purified ALR, DTT oxidation; 290,000 tested, 3.8% active;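 active means mean replicate inhibition above about 79%, with every replicate also reaching it, limit read from the data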
Target sequence (P55789 whole entry, looked up): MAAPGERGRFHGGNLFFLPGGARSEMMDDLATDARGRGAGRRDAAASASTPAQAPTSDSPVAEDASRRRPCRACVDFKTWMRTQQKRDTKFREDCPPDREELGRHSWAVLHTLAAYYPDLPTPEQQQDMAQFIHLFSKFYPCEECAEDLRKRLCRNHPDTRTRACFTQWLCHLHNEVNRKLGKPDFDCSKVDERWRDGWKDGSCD
T cell HTS: modulators of CD8 T cell-vesicle binding, primary screen, mouse 2C CD8+ T cells, flow cytometry; response (vesicle binding), % at 7 µM; AID 2052, 2009; 330,000 tested, 0.068% active; 2C CD8+ T cell-vesicle binding; stronger effect = lower value;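 active means response, share of CD8 T cells binding vesicles, and their 90th percentile fluorescence all below set limits, cut at about 80% in these data, passing the limit was not always enough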;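 further: values below 100% mean blocked vesicle binding to the CD8+ T cells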
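Material: murine 2C transgenic CD8+ T lymphocytes / Also added: QL9-peptide-loaded Drosophila micro-vesicles bearing Ld, ICAM-1 and B7-1 / Schedule: binding step 1.5 h, 37 °C, antibody labelling 20 min, ice / Signal: flow cytometry, PE anti-B7-1 (FL2) versus Alexa647 anti-CD8 (FL8), PFA-fixed / Evaluation: percent CD8+ FL2 mean versus row control / Benchmarks: naked versus QL9-loaded vesicles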
Hits are given with their value; 0 = inactive; ? = inconclusive; - = not tested or not shown. Only a selection was taken, and hits are over-represented in it overall.

SMILES | N-glyco inh | ALR H2O2 inh | T cell HTS
O=C(COc1ccc(Br)cc1F)NC1CC1 | 0 | 0 | 0
CC(C)[C@H](NC(=O)c1ccccc1F)C(=O)OCCN1C(=O)c2ccccc2C1=O | 0 | 0 | 0
CCOC(=O)CSc1nc2sc3c(c2c(=O)n1-c1ccc(OCC)cc1)CCN(C)C3 | 0 | 94 | 0
CC1(C)CC(=O)C2=C(C1)Nc1ccccc1NC2c1cc(Cl)ccc1O (stereo not given) | 0 | - | 0
CCOc1ccc(C(=O)NCCC(=O)N2CCC3(CC2)NCCc2[nH]cnc23)cc1 | 0 | 0 | 0
S=c1[nH]nc(-c2ccc(Cl)cc2Cl)n1-c1ccc(Cl)cc1 | 0 | 93.7 | 0
COc1ccc(S(=O)(=O)N2CCCCC2)cc1NC(=O)c1cncc(Br)c1 | 0 | 0 | 0
O=C(O)/C=C\C(=O)Nc1ccccc1C#Cc1ccccc1 | 0 | ? | 0
Cc1nn(-c2ccccc2)c2[nH]c(=O)c(CNc3ccc(N4CCOCC4)cc3)cc12 | 0 | 97 | 0
Clc1ccc(CN2C3=NCCN3c3ccccc32)cc1Cl | 0 | 98 | 0
Cc1ccc(C)c(-n2c(-c3cccnc3)n[nH]c2=S)c1 | 0 | 0 | 0
O=C(Nc1c[nH]c(=O)[nH]c1=O)c1ccccc1Cl | 0 | 0 | 0
CCOC(=O)c1cc2c(=O)n3ccccc3nc2n(Cc2ccco2)c1=NC(=O)c1cccnc1 | 0 | 0 | 0
COc1ccc2nc3ccccc3nc2c1N | 0 | 99 | 0
CCOC(=O)C1CCN(C(=O)CSc2nccc(C)n2)CC1 | 0 | 0 | 0
COC(=O)c1c(C)[nH]c(C(=O)C(C)OC(=O)C2=NNC(=O)CC2)c1C (stereo not given) | 0 | 0 | 0
COc1cccc(/C=N/NC(=O)C(=O)N/N=C/c2cccc(OC)c2O)c1O | 0 | - | -
Cc1ccc(S(=O)(=O)N[C@H](C(=O)N2CCC(C(=O)N[C@@H](CCC(N)=O)C(=O)O)CC2)C(C)C)cc1 | 0 | 0 | 0
COc1cccc(CNc2ccc(S(=O)(=O)Nc3nccs3)cc2)c1O | 0 | 93 | 0
COc1ccc(Nc2c3ccccc3nc3ccccc23)cc1 | 41.9 | 99.6 | 0
CCOc1ncccc1C(=O)OCC(=O)N1CCC(C)CC1 | 0 | - | 0
O=C(COc1ccc([N+](=O)[O-])cc1)NNC(=S)NC(=O)c1ccc(Br)cc1 | 0 | - | 0
O=C1CSC(=Nc2ccc(O)cc2)N1c1ccc(O)cc1 | 0 | 99 | 0
CCC(=O)NNC(=S)NC(=O)c1ccc(C)cc1 | 0 | 99 | 0
COc1ccc(/C=N\Nc2ccccc2[N+](=O)[O-])c(C(=O)O)c1OC | 0 | - | 0
SMILES | N-glyco inh | ALR H2O2 inh | T cell HTS
O=C(O)c1cc(NCc2ccccc2)ccc1N1CCOCC1 | 0 | 0 | 0
C/C(N)=C(/C#N)C(=O)COC(=O)[C@@H](NC(=O)c1ccccc1Cl)C(C)C | 0 | 0 | 0
CC1(C)CC(=O)C=C(NNC(=O)c2ccccc2)C1 | 0 | 0 | 0
COc1cc(/C=C/C(=O)OCC(=O)N2c3ccccc3NC(=O)C2(C)C)cc(OC)c1OC | 0 | - | 0
CC(=O)C1=C(O)C(=O)N(Cc2ccccc2)C1c1ccc(N(C)C)cc1 (stereo not given) | 0 | 96 | 0
O=C(CNC(=O)c1ccc2c(c1)OCCO2)N=Nc1c(O)[nH]c2ccccc12 | 0 | 0 | 0
COc1cc(/C=N\N=C2/SC(CC(=O)O)C(=O)N2c2ccc(O)cc2)ccc1O (stereo not given) | 0 | 99 | 0
N#Cc1ccccc1OCC(=O)OCC(=O)NCc1ccc2c(c1)OCO2 | 0 | 0 | 0
CCN(CC)c1ccc(CNc2nc3ccccc3n2CCN2CCOCC2)cc1 | 0 | 98 | 0
Cc1nn(C)cc1/C=C/C(=O)c1ccc(O)cc1 | 0 | 99 | 0
Cc1cccc(CN2C3=NCCCN3c3ccccc32)c1 | 0 | 0 | 0
CCOC(=O)c1[nH]c(C)c(C(=O)N2CCN(c3ccccc3)CC2)c1C | 0 | 98 | 0
COc1cc(C(=O)NC2CCN(C)CC2)ccc1Nc1ncc2c(n1)N(C1CCCC1)CCC(=O)N2C(C)C | 59 | - | -
OCCCc1n[nH]c(=S)n1-c1ccccc1 | 0 | 0 | 0
Cc1c(NC(=O)C(C)Oc2ccccc2F)c(=O)n(-c2ccccc2)n1C (stereo not given) | 0 | 0 | 0
O=C(c1cc(-c2ccc(O)cc2)on1)N1CCCC1 | 0 | 99 | 0
O=C(O)CCC(=O)c1cccc2ccccc12 | 0 | 0 | 0
CN(c1ccc(C(=O)N2CCCCCC2)cc1)S(=O)(=O)c1ccc(Cl)cc1 | 0 | 0 | 0
CSc1nsc(SCC(=O)Nc2cccc(C(=O)O)c2)n1 | 0 | 0 | 0
O=C(NCc1ccccc1F)Nc1ccc([N+](=O)[O-])cc1 | 0 | 0 | 0
COc1cc(NC(=O)NCCN2CCN(c3ccccc3)CC2)cc(OC)c1OC | 0 | 97.6 | 0
